This is a sample that favours compounds with a hit; in the whole collection about 4.1% have one here.
KCNK3 inh: human KCNK3 channel inhibitors, primary screen, CHO cells, FluxOR thallium flux, B-score. 0.84% of 340,000 active. Potassium channel subfamily K member 3 (Homo sapiens), O14649. FluxOR fluorescence; hits give low values. B-score at 10 µM;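 active = B-score under library mean minus 4 SD, starting fluorescence ratio at most library mean plus 5 SD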;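 note: more negative B-score means stronger inhibition of thallium flux through KCNK3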
KCNK9 inh: KCNK9 potassium channel inhibitors, primary screen, HEK293 cells, thallium flux | AID 488922, 2010 | 1.2% of 310,000 active | B-score at 10 µM | FluxOR thallium flux fluorescence; hits give low values;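 active = ratio B-score over 3 SD below the library mean, with starting fluorescence within 5 SD of its mean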;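 note: negative B-score means less thallium flux so channel inhibition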
Target sequence (Q9NPC2 whole entry, looked up): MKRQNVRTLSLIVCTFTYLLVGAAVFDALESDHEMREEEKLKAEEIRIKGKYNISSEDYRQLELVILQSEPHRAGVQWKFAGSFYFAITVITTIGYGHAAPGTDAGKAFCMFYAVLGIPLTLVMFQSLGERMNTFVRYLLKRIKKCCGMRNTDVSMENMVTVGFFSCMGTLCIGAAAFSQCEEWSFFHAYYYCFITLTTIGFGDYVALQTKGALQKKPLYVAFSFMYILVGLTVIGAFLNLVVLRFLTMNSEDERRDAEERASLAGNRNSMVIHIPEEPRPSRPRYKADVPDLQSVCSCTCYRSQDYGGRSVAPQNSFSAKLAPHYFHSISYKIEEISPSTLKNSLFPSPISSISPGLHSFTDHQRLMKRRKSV
Cl transport mod: KCC2 cotransporter modulators, thallium flux, primary screen, cell-based, HEK293 KCC2, FluoZin-2 fluorescence, MLSMR. Solute carrier family 12 member 5 (Homo sapiens), Q9H2X9. KCC2 cells, thallium flux FluoZin-2 fluorescence. B-score of Tl+ flux slope (higher = more flux/activation; lower = inhibition) at 10 µM. 2.2% of 190,000 active. AID 1456, 2008;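 active = thallium flux slope and its plate-corrected score both differing from the plate sample mean at a set confidence after two filtering rounds, in either direction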;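 note: slope of fluorescence scaled to starting intensity during 10 to 20 s after thallium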
KCNQ1 act: potentiators or activators of KCNQ1 channel, primary screen, cell-based, thallium flux, high-throughput; CHO-K1 KCNQ1, thallium flux FluxOR fluorescence; hits give high values; B-score at 10 µM; Potassium voltage-gated channel subfamily KQT member 1 (Homo sapiens), P51787; 0.35% of 310,000 active;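 active = fluorescence ratio B-score, a plate-corrected score, at least three library SD, with initial intensity B-score within 5 SD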
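assay system = KCNQ1-transfected CHO-K1 cells | medium = assay buffer with matched DMSO | probe or stimulus = depolarizing K+/Tl+ stimulus, K2SO4 and Tl2SO4 each 12.5 mM in 5x stock | dosing = single dose | incubation = dye 90 min, compound 20 min, room temperature | detection = kinetic FluxOR fluorescence, 10 s baseline plus 110 s post-stimulus | evaluation = ratio B score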
hERG rescue: hERG rescue from dofetilide block, primary screen, cell-based, CHO-hERG, FluxOR thallium flux, dofetilide IC70; Voltage-gated inwardly rectifying potassium channel KCNH2 (Homo sapiens), Q12809; dofetilide IC70 present; activation (rescue from dofetilide block), less the hit threshold, % at 10 µM; 0.51% of 310,000 active;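 active = activation above the mean of controls blocked by dofetilide plus 5 SD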;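 note: thallium influx through hERG after potassium depolarization seen as dye fluorescence rise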
KCNQ1 inh: inhibitors of human KCNQ1 channel, primary screen, cell-based, thallium flux, high-throughput | 1.3% of 310,000 active | B-score at 10 µM | CHO-K1 KCNQ1, FluxOR thallium flux fluorescence; hits give high values | Potassium voltage-gated channel subfamily KQT member 1 (Homo sapiens), P51787;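 active = compounds whose thallium flux B-score, printed positive for inhibition, exceeds three library SD while starting fluorescence stays within three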;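 note: channel opened by potassium depolarization with thallium stimulus after 20 min compound exposure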
KCC2 sec1: KCC2 modulators in sodium-free buffer, confirmation, cell-based, HEK293 KCC2, thallium flux, secondary assay | shares compounds with Cl transport mod | 15% of 3,700 active | AID 1713, 2009 | FluoZin2 fluorescence; hits give high values | normalised thallium flux (F/F0 slope) at 10 µM;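 active = thallium flux slope above the same plate's solvent-only control mean plus 3 SD; inconclusive = the two replicate wells disagree; inactive = no significant difference from solvent-only control wells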
KCC2 bumet counter: thallium flux persisting under bumetanide in KCC2 cells, confirmation, counter-screen for KCC2 modulator project, cell-based, HEK293 KCC2, FluoZin2, secondary assay 3; AID 1714, 2009; 49% of 3,700 active; normalized thallium flux at 10 µM; shares compounds with Cl transport mod; HEK293-KCC2 + bumetanide/ouabain; hits give high values;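 active = thallium entry rate above the same plate's blocked-transporter control wells by more than 3 SD; inconclusive = the two repeat wells disagree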;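 note: raw slope of fluorescence over initial fluorescence between 10 and 20 s after thallium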
KCC2 secondary2: KCC2 modulators without ouabain present, confirmation, cell-based, HEK293 KCC2, thallium flux, FluoZin2, secondary assay 2; AID 1715, 2009; shares compounds with Cl transport mod; normalized thallium flux at 10 µM; 23% of 3,700 active; thallium flux FluoZin2 fluorescence; actives lie on both sides; F/F0 rise rate, 10–20 s post-thallium;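 active = thallium flux slope more than 3 SD above or below the plate's solvent-only control mean, mostly below; inconclusive = the two repeat wells disagreed; inactive = no significant shift from solvent-only controls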;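 note: raw slope with 0.1% DMSO as baseline and bumetanide as block control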
HEK293 Tl flux: thallium flux modulation in parental HEK cells, confirmation, counter-screen for KCC2 modulator project, cell-based, counterscreen 1; shares compounds with Cl transport mod; HEK293 parental cells, thallium flux FluoZin2, ouabain; baseline-ratio fluorescence slope, 10–20 s after thallium; thallium flux rate (normalised fluorescence) at 10 µM; 46% of 3,700 active;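 active = thallium flux rate significantly above the same plate's solvent-only control wells, beyond their mean plus 3 SD; inconclusive = the two replicate wells gave conflicting results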
KCC2 retest ouab: KCC2 inhibitors and activators, ouabain retest, confirmation, HEK-KCC2 cells; shares compounds with Cl transport mod; HEK293-KCC2, thallium flux FluoZin2 fluorescence; bidirectional: low = inhibitor, high = activator; raw Tl+ flux slope (below DMSO = inhibition, above = activation) at 10 µM; 48% of 3,700 active;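 active = thallium flux slope beyond 3 SD from same-plate DMSO control mean in most replicates, usually higher, sometimes lower; inconclusive = repeat tests gave conflicting results; inactive = no significant difference from controls in most replicates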;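 note: slope of initial-normalized fluorescence between seconds 10 and 20 after thallium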
HEK293 Tl flux2: native HEK Tl+ uptake effects, second counter-screen – HEK cells, counterscreen 2, counter-screen for KCC2 modulator project, confirmation; shares compounds with Cl transport mod; HEK293 parental, thallium flux FluoZin-2 fluorescence slope; thallium flux slope at 10 µM; 33% of 3,700 active; AID 1718, 2009;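 active = thallium flux slope above the same plate's solvent-control mean plus 3 SD in both duplicate wells; inconclusive = duplicate wells that disagreed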;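 note: run without ouabain in cells lacking the KCC2 cotransporter; slope of fluorescence scaled to its starting value between 10 and 20 s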
Starred values were filed as active, the others as inactive; i = inactive; ? = inconclusive; nt = not tested or not shown.

SMILES | KCNK3 inh | KCNK9 inh | Cl transport mod | KCNQ1 act | hERG rescue | KCNQ1 inh | KCC2 sec1 | KCC2 bumet counter | KCC2 secondary2 | HEK293 Tl flux | KCC2 retest ouab | HEK293 Tl flux2
O=C(NNc1nc(-c2ccc(F)cc2)cs1)c1ccccc1 | i | i | -4.24* | i | -6.5 | i | 0.0101 | 0.00737 | 0.0275* | 0.00477 | 0.0168* | 0.0113
COc1ccc(-c2cc(CCCC(=O)NCCc3cc(OC)ccc3OC)no2)cc1 | i | i | -4.68* | i | -7.7 | i | 0.00714 | 0.00417 | 0.0314 | 0.00711 | 0.0173 | 0.0112
N#Cc1c(-c2ccccc2)nc(SCC(=O)NC2CCCCC2)[nH]c1=O | i | i | -1 | i | -10.0 | i | nt | nt | nt | nt | nt | nt
NNC(=O)c1ccc(Cn2cc(Cl)cn2)cc1 | i | i | -0.542 | i | -3.1 | i | nt | nt | nt | nt | nt | nt
CC(C)N(Cc1ccccc1)C(=O)COC(=O)c1c(F)cccc1F | i | nt | nt | nt | nt | nt | nt | nt | nt | nt | nt | nt
C[C@H](CO)N1C[C@H](C)[C@@H](CN(C)S(=O)(=O)c2ccccc2)Oc2ccc(NC(=O)NC3CCCCC3)cc2C1=O | i | nt | nt | nt | nt | nt | nt | nt | nt | nt | nt | nt
CCCC1=NN2C(=N)/C(=C\c3cc(C)n(-c4cc(C)cc(C)c4)c3C)C(=O)N=C2S1 | i | i | 11.7* | i | -6.5 | i | 0.0102 | 0.0151* | 0.0338 | ? | 0.0252* | 0.0131
O=C(NCc1ccccc1)c1cccc(COc2ccc(Cl)cc2)c1 | i | i | -0.132 | i | -6.9 | i | nt | nt | nt | nt | nt | nt
CCOC(=O)/C(C)=N/NC(=O)c1ccc([N+](=O)[O-])cc1 | i | i | 23.2* | 11* | 10.5* | i | 0.00939* | 0.0319* | 0.0377* | 0.034* | 0.0388* | 0.0246*
N#CCC(=O)Nc1ccc(C(=O)OCC(=O)NC2CCCc3ccccc32)cc1 (centres undefined) | i | nt | nt | nt | nt | nt | nt | nt | nt | nt | nt | nt
O=C(NCCS(=O)(=O)N1CCC2(CC1)OCCO2)c1ccc(F)cc1 | i | i | nt | i | -8.7 | i | nt | nt | nt | nt | nt | nt
CC1CCN(C(=O)CSc2ccc(-c3ccc(F)cc3)nn2)CC1 | i | i | -5.29* | i | -10.1 | i | 0.00581 | ? | 0.0209* | 0.00753 | 0.015* | 0.00985
COc1ccc(N2CCN(C(=O)c3ccccc3)CC2)c([N+](=O)[O-])c1 | i | i | 0.524 | i | -1.8 | i | nt | nt | nt | nt | nt | nt
O=C(NN(Cc1ccccc1)Cc1ccccc1)c1ccccc1 | i | nt | nt | nt | nt | nt | nt | nt | nt | nt | nt | nt
COc1cccc(CNc2cc(CSc3ccc(Cl)cc3)nc(C)n2)c1 | i | i | nt | i | -9.9 | i | 0.0074 | 0.00315* | 0.0297 | ? | 0.0183 | 0.00937
